These results are taken from ChEMBL document CHEMBL1137715, “A facile synthesis of alpha,alpha'-(EE)-bis(benzylidene)-cycloalkanones and their antitubercular evaluations” (2009).

For one experiment, the system named is Staphylococcus aureus. The experiment in a line: Antimicrobial activity against Staphylococcus aureus ATCC 25923 after 24 hrs by standard microbroth dilution technique. It is filed as functional, organism-based. (In general: Broth dilution looks for growth in wells or tubes with falling amounts of substance.)
The next experiment relates to Klebsiella pneumoniae. The experiment in a line: Antimicrobial activity against Klebsiella pneumoniae ATCC 27736 after 24 hrs by standard microbroth dilution technique. It is filed as functional, organism-based.
The subject of experiment [1] is Trichophyton mentagrophytes. As to the kind of experiment: Antimicrobial activity against Trichophyton mentagrophytes after 96 hrs by standard microbroth dilution technique. It is filed as functional.
A further experiment relates to Pseudomonas aeruginosa. The experiment in a line: Antimicrobial activity against Pseudomonas aeruginosa ATCC BAA-427 after 24 hrs by standard microbroth dilution technique. It is filed as functional, organism-based.
The next experiment concerns Sporothrix schenckii. As to the kind of experiment: Antimicrobial activity against Sporothrix schenckii after 72 hrs by standard microbroth dilution technique. The class given is functional.
Experiment [2] deals with Mycobacterium tuberculosis. As to the kind of experiment: Antitubercular activity against Mycobacterium tuberculosis H37Rv after 24 hrs by agar microdilution method. The class given is functional. The method, boiled down: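 Agar microdilution on M. tuberculosis H37Rv. Two-fold compound dilutions were made in 7H10 agar with OADC. Inoculum came from L–J medium, harvested in 0.85% saline with 0.05% Tween-80. Slants were held 24 h at 37 °C, then streaked with 5×10^4 bacilli per tube and incubated at 37 °C for 30 days. MIC was the concentration giving complete colony inhibition versus medium-only control.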

Experiment [3] deals with Mycobacterium tuberculosis. As to the kind of experiment: Antitubercular activity against Mycobacterium tuberculosis H37Ra after 5 days by microplate alamar blue assay. It is filed as functional. The conditions noted are these: 120 h. In outline:
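Microplate Alamar Blue assay on M. tuberculosis H37Ra. A log-phase culture was diluted to a final OD550 nm of 0.05 in Sauton's medium. Test compounds in DMSO were dispensed into 96-well plates, with two-fold dilutions in the initial screen.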

For a further experiment, the system named is Escherichia coli. As to the kind of experiment: Antimicrobial activity against Escherichia coli ATCC 9637 after 24 hrs by standard microbroth dilution technique. The class given is functional, organism-based.
In the next experiment the test system is Aspergillus fumigatus. The experiment in a line: Antimicrobial activity against Aspergillus fumigatus after 72 hrs by standard microbroth dilution technique. The class given is functional.
The subject of another experiment is Cryptococcus neoformans. As to the kind of experiment: Antimicrobial activity against Cryptococcus neoformans after 72 hrs by standard microbroth dilution technique. The class given is functional.
A further experiment has as its system Candida albicans. As to the kind of experiment: Antimicrobial activity against Candida albicans ATCC 1405B after 48 hrs by standard microbroth dilution technique. The class given is functional.
The next experiment concerns Candida parapsilosis. The experiment in a line: Antimicrobial activity against Candida parapsilosis ATCC 22019 after 48 hrs by standard microbroth dilution technique. The class given is functional. The conditions noted are these: Lodderomyces parapsilosis, ATCC 22019, 48 h.

Converted amounts (≈) assume the structure as drawn. The source made the active and inactive calls. No cut-off for these calls is given here.

In the case of `O=C1/C(=C/c2ccc(Br)cc2)CCC/C1=C\c1ccc(Br)cc1`, the outcome with Staphylococcus aureus, with Klebsiella pneumoniae, in the experiment on Pseudomonas aeruginosa and in the experiment with Escherichia coli was inactive. Besides, the MIC (as a rule, the least concentration at which growth counts as inhibited) in experiment [1] came to 12.5 µg/mL (≈ 28.9 µM); against Sporothrix schenckii, 25 µg/mL (≈ 57.8 µM); in [2] it was 12.5 µg/mL (≈ 28.9 µM); in [3], 1.56 µg/mL (≈ 3.61 µM).

`O=C1/C(=C/c2ccc3ccccc3c2)CCC/C1=C\c1ccc2ccccc2c1`: the result in the experiment with Staphylococcus aureus, in the experiment with Klebsiella pneumoniae, in the experiment with Pseudomonas aeruginosa and in the experiment on Escherichia coli was inactive. Also, the MIC against Aspergillus fumigatus is over 50 µg/mL; in the experiment with Cryptococcus neoformans, over 50 µg/mL; in the experiment with Candida albicans, over 50 µg/mL; against Candida parapsilosis, over 50 µg/mL; in [2] it was over 12.5 µg/mL; in experiment [3], over 12.5 µg/mL.

On to `OC1/C(=C/c2ccc(Br)cc2)CCC/C1=C\c1ccc(Br)cc1` (stereo not drawn), for which the outcome in the experiment with Staphylococcus aureus, in the experiment on Klebsiella pneumoniae, in the experiment with Pseudomonas aeruginosa and in the experiment on Escherichia coli was inactive. Further, the minimal inhibitory concentration (MIC) was over 50 µg/mL with Aspergillus fumigatus; over 50 µg/mL against Cryptococcus neoformans; over 50 µg/mL against Candida albicans; over 50 µg/mL against Candida parapsilosis; 12.5 µg/mL (≈ 28.8 µM) in experiment [2]; over 12.5 µg/mL in [3].
